ChEMBL document CHEMBL1154686, “Pyrazoline bearing benzimidazoles: search for anticancer agent” (2010)

What was measured:
Type in all cases: functional
[1] = tested on: NCI-H522; test: Growth inhibition of human NCI-H522 cells after 48 hrs by SRB assay; settings: NCI-H522, 48 h
Outline: (§1)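 NCI-60 panel protocol with adherent lines. Cells were seeded at 5,000–40,000 cells/well, depending on doubling time, and pre-incubated 24 h at 37 °C, 5% CO₂. Time-zero plates were TCA-fixed at drug addition. Drugs were dissolved in DMSO and exposed for 48 h. Cells were fixed with cold TCA (final 10%) for 60 min at 4 °C, stained with 0.4% SRB in 1% acetic acid for 10 min, solubilized with 10 mM trizma base, and read at A515.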

[2] = tested on: SNB-19; test: Growth inhibition of human SNB19 cells after 48 hrs by SRB assay; settings: SNB-19, 48 h; outline: as §1
[3] = tested on: A498; test: Growth inhibition of human A498 cells after 48 hrs by SRB assay; settings: A498, 48 h; outline: as §1
[4] = tested on: HT-29; test: Growth inhibition of human HT-29 cells after 48 hrs by SRB assay; settings: HT-29, 48 h; outline: as §1
[5] = tested on: HCT-116; test: Growth inhibition of human HCT116 cells after 48 hrs by SRB assay; settings: HCT-116, 48 h; outline: as §1
[6] = tested on: PC-3; test: Growth inhibition of human PC3 cells after 48 hrs by SRB assay; settings: PC-3, 48 h; outline: as §1
[7] = tested on: SN12C; test: Growth inhibition of human SN12C cells after 48 hrs by SRB assay; outline: as §1
[8] = tested on: CAKI-1; test: Growth inhibition of human Caki1 cells after 48 hrs by SRB assay; settings: CAKI-1, 48 h; outline: as §1
[9] = tested on: MDA-MB-231; test: Growth inhibition of human MDA-MB-231 cells after 48 hrs by SRB assay; settings: MDA-MB-231, 48 h; outline: as §1
[10] = tested on: BT-549; test: Growth inhibition of human BT549 cells after 48 hrs by SRB assay; settings: BT-549, 48 h; outline: as §1
[11] = tested on: HOP-62; test: Growth inhibition of human HOP62 cells after 48 hrs by SRB assay; settings: HOP-62, 48 h; outline: as §1
[12] = tested on: RPMI-8226; test: Growth inhibition of human RPMI8226 cells after 48 hrs by SRB assay; settings: RPMI-8226, 48 h
Outline: (§2)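 Suspension leukemia lines were run in the NCI-60 SRB format. Cells were plated at 5,000–40,000 cells/well and pre-incubated 24 h at 37 °C, 5% CO₂, with time-zero plates fixed at drug addition. Drug exposure in DMSO-derived dilutions lasted 48 h. Settled cells were fixed with 80% TCA (final 16%), stained with 0.4% SRB, solubilized in 10 mM trizma base, and read at 515 nm. Percent growth was taken relative to the time-zero and control readings.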

[13] = tested on: M14; test: Growth inhibition of human M14 cells after 48 hrs by SRB assay; settings: M14, 48 h; outline: as §1
[14] = tested on: NCI-H322M; test: Growth inhibition of human NCI-H322M cells after 48 hrs by SRB assay; outline: as §1
[15] = tested on: NCI-H226; test: Growth inhibition of human NCI-H226 cells after 48 hrs by SRB assay; settings: NCI-H226, 48 h; outline: as §1
[16] = tested on: UACC-62; test: Growth inhibition of human UACC62 cells after 48 hrs by SRB assay; settings: UACC-62, 48 h
Outline: (§3)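 NCI 60-cell panel, five-dose format: cells plated at 5,000–40,000/well by doubling time, preincubated 24 h at 37 °C, 5% CO2; time-zero plates TCA-fixed. Compound dissolved in DMSO, five concentrations (0.01, 0.1, 1, 10, 100 µM) plus control, 48 h. Cells fixed with cold TCA, stained with 0.4% SRB in 1% acetic acid, bound dye solubilized in 10 mM trizma base, absorbance at 515 nm. GI50 taken from [(Ti–Tz)/(C–Tz)]×100 = 50.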

[17] = tested on: CCRF-CEM; test: Growth inhibition of human CCRF-CEM cells after 48 hrs by SRB assay; outline: as §2
[18] = tested on: COLO 205; test: Growth inhibition of human COLO205 cells after 48 hrs by SRB assay; settings: COLO 205, 48 h; outline: as §1
[19] = tested on: RXF 393; test: Growth inhibition of human […] cells after 48 hrs by SRB assay; settings: RXF 393, 48 h; outline: as §1
[20] = tested on: MDA-MB-468; test: Growth inhibition of human MDA-MB-468 cells after 48 hrs by SRB assay; settings: MDA-MB-468, 48 h; outline: as §1
[21] = tested on: MCF7; test: Growth inhibition of human MCF7 cells after 48 hrs by SRB assay; settings: MCF7, 48 h; outline: as §1
[22] = tested on: SNB-75; test: Growth inhibition of human SNB75 cells after 48 hrs by SRB assay; settings: SNB-75, 48 h; outline: as §1
[23] = tested on: T47D; test: Growth inhibition of human T47D cells after 48 hrs by SRB assay; outline: as §3
[24] = tested on: OVCAR-4; test: Growth inhibition of human OVCAR4 cells after 48 hrs by SRB assay; settings: OVCAR-4, 48 h; outline: as §1
[25] = tested on: UACC-257; test: Growth inhibition of human UACC257 cells after 48 hrs by SRB assay; settings: UACC-257, 48 h; outline: as §3
[26] = tested on: SK-MEL-5; test: Growth inhibition of human SK-MEL-5 cells after 48 hrs by SRB assay; settings: SK-MEL-5, 48 h; outline: as §1
[27] = read-out: LC50 (the source's name)

COc1ccc(C2CC(c3nc4ccccc4[nH]3)=NN2c2ccccc2)cc1OC (stereo not drawn)
GI50 [1]: 5.46 µM
TGI [1]: 34.8 µM
CC50 [1, 27]: > 100 µM
GI50 [2]: 26.6 µM
TGI [2]: > 100 µM
CC50 [2, 27]: > 100 µM
GI50 [3]: 5.14 µM
TGI [3]: 58.1 µM
CC50 [3, 27]: > 100 µM
GI50 [4]: 9.91 µM
TGI [4]: 24.7 µM
CC50 [4, 27]: 61.4 µM
GI50 [5]: 3.94 µM
TGI [5]: 16.5 µM
CC50 [5, 27]: 49.8 µM
GI50 [6]: 6.27 µM
TGI [6]: 49 µM
CC50 [6, 27]: > 100 µM
GI50 [7]: 17.3 µM
TGI [7]: > 100 µM
CC50 [7, 27]: > 100 µM
GI50 [8]: 3.6 µM
TGI [8]: 24.7 µM
CC50 [8, 27]: > 100 µM
GI50 [9]: 7.19 µM
TGI [9]: 91.5 µM
CC50 [9, 27]: > 100 µM
GI50 [10]: 10.3 µM
TGI [10]: 69 µM
CC50 [10, 27]: > 100 µM
GI50 [11]: 19.9 µM
TGI [11]: > 100 µM
CC50 [11, 27]: > 100 µM
GI50 [12]: 2.76 µM
TGI [12]: 10.3 µM
CC50 [12, 27]: 76.6 µM
GI50 [13]: 16.1 µM
TGI [13]: > 100 µM
CC50 [13, 27]: > 100 µM
GI50 [14]: 21.3 µM
TGI [14]: > 100 µM
CC50 [14, 27]: > 100 µM
GI50 [15]: 15.3 µM
TGI [15]: > 100 µM
CC50 [15, 27]: > 100 µM
GI50 [16]: 2.59 µM
TGI [16]: > 100 µM
CC50 [16, 27]: > 100 µM
GI50 [17]: 2.23 µM
TGI [17]: 6.82 µM
CC50 [17, 27]: 88.7 µM
GI50 [18]: 9.88 µM
TGI [18]: 33.2 µM
CC50 [18, 27]: > 100 µM
GI50 [19]: 13.4 µM
TGI [19]: 36.1 µM
CC50 [19, 27]: 97 µM
GI50 [20]: 5.25 µM
TGI [20]: 21.2 µM
CC50 [20, 27]: 64.9 µM
GI50 [21]: 2.41 µM
TGI [21]: 15.3 µM
CC50 [21, 27]: 54.2 µM
GI50 [22]: 11 µM
TGI [22]: 47.4 µM
CC50 [22, 27]: > 100 µM
GI50 [23]: 3.09 µM
TGI [23]: 51.1 µM
CC50 [23, 27]: > 100 µM
GI50 [24]: 9.31 µM
TGI [24]: > 100 µM
CC50 [24, 27]: > 100 µM
GI50 [25]: 77.1 µM
TGI [25]: > 100 µM
CC50 [25, 27]: > 100 µM
GI50 [26]: 2.62 µM
TGI [26]: 15.1 µM
CC50 [26, 27]: 67.6 µM
